Experimental data from PubChem BioAssay.
The source made the active and inactive calls.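 How the source made its calls, unless noted: active means inhibition of the reporter signal at or above 50%; inactive means inhibition below 50%.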

Key:
[1] = inhibitors of TNFa-induced NFkB p65 translocation, primary screen, imaging, HUVEC, MLSMR starter and 10KST1 sets (AID 438;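 active means inhibition above 20% together with a positive visual image hit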;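 further: compound added about 3h40 before a 20 min TNFalpha stimulation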;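 on inhibition: signal is the nuclear over cytoplasmic p65 intensity ratio per well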); conditions: HUVEC TNFa-induced p65 nuclear translocation; cell count: measured here: nuclei count (cytotoxicity indicator), at 2.08 µM; inhibition: at 2 µM, stronger effect = higher value, 0% TNFa-plus-vehicle, 100% no-TNFa wells
[2] = reduction of polyQ htt aggregates in cells – imaging, exon1htt(103Q)mCFP cells, high-content imaging, primary screen (AID 483;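 active means visual image review flags a hit and inhibition of aggregation exceeds 20%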;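 further: compound exposure lasted 3 days before fixation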;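 on nuclei count: percent of the per-plate median nuclei count of sample wells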); conditions: exon1htt(103Q)mCFP cell line, aggregate imaging, at 2 µM; inhibition of aggregation: stronger effect = higher value; nuclei count: measured here: cell count, toxicity
[3] = endothelial E-selectin expression blockers – imaging, HUVEC, immunofluorescence, MLSMR starter and 10KST1 sets, primary screen (AID 487;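 active means visually confirmed hit in the image check and inhibition above 20%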;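 on inhibition: signal is fraction of cell area covered by stained E-selectin grains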;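 on nuclei count: 100% = median nuclei count of all wells on the same plate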); conditions: HUVEC TNFalpha-induced E-selectin immunofluorescence imaging, at 2 µM; inhibition: stronger effect = higher value; nuclei count: measured here: cell number, toxicity
[4] = target: Voltage-gated potassium channel subunit beta-2 (Rattus norvegicus) (UniProt P62483); test: inhibitors of rat Kvbeta2 reductase activity – biochemical, NADPH fluorescence, primary screen (AID 622;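 active means fluorescence slope higher than the sample average by over 3 SD, cut at about -0.22 in these data, passing the limit was not always enough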;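 further: slope of raw intensity against log time taken from 70 to 1610 s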); conditions: recombinant KvBeta, 4-cyanobenzaldehyde reduction, at 10 µM, stronger effect = higher value
[5] = target: Voltage-gated potassium channel subunit beta-2 (Rattus norvegicus) (UniProt P62483); test: enhancers of rat Kvbeta2 NADPH turnover – biochemical, NADPH fluorescence, primary screen (AID 623;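 active means NADPH fluorescence slope more negative than the mean of all samples by about 3 SD, 99.7% confidence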;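 further: fluorescence intensity change per second fitted from 20 to 320 s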); conditions: Recombinant KvBeta, NADPH fluorescence decrease slope, 10 min; at 10 µM; stronger effect = lower value
[6] = target: Muscarinic acetylcholine receptor M4 (Homo sapiens) (UniProt P08173); test: M4-linked GIRK flux change, two-sided – cell-based, HEK293 M4/GIRK, thallium flux, BTC-AM, M4 allosteric agonist project, primary screen (AID 625;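 active means fluorescence slope after compound addition differing from the mean of all tested samples at 99.7% confidence, mostly higher but some lower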;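 further: thallium influx through GIRK channels coupled to M4 in HEK293 cells with BTC-AM dye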); conditions: at 10 µM, actives lie on both sides
Outline: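 System: HEK293 cells with M4 receptor and GIRK channels | Incubation: Cells overnight at 37 °C, BTC-AM loading 1 h, reads 2 min total | Technique: Kinetic BTC-AM fluorescence sampled at 1 Hz, 10 s pre-addition baseline | Measure: Post-addition slope, 15–24 s, of baseline-normalized fluorescence | Control set: Carbachol positive, DMSO negative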

[7] = blockers of RIG-like receptor reporter activation – cell-based, Sendai virus stimulus, luciferase, 10K MLSCN set, TLR/RLR signaling modifier project, primary screen (AID 602276;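 active means inhibition at or above 50% at 10 µM; inactive means inhibition below 50%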;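 further: firefly luciferase from ISG56 promoter only with Renilla not read in this screen; 0% = Sendai virus plus DMSO and 100% = medium plus DMSO without virus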); conditions: HEK293 RL24 IRF3 luciferase reporter, at 10 µM, stronger effect = higher value
[8] = TLR3 IRF3 reporter activation blockers – cell-based, poly I:C stimulus, luciferase, 10K MLSCN set, primary screen (AID 602277); conditions: HEK293-TLR3 RL24 IRF3 luciferase reporter, at 10 µM, stronger effect = higher value

Voltage-gated potassium channel subunit beta-2 (Rattus norvegicus), sequence (P62483 whole entry, looked up): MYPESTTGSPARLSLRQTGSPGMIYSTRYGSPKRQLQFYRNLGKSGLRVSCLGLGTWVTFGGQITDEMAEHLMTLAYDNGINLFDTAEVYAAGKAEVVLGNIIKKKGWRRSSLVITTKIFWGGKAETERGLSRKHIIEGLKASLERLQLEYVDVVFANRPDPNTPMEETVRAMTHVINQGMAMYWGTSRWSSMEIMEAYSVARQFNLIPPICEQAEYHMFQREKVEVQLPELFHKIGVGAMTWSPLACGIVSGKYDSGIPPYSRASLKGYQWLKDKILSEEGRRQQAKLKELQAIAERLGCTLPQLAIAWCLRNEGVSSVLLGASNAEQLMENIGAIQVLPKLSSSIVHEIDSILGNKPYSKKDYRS
Muscarinic acetylcholine receptor M4 (Homo sapiens), sequence (P08173 whole entry, looked up): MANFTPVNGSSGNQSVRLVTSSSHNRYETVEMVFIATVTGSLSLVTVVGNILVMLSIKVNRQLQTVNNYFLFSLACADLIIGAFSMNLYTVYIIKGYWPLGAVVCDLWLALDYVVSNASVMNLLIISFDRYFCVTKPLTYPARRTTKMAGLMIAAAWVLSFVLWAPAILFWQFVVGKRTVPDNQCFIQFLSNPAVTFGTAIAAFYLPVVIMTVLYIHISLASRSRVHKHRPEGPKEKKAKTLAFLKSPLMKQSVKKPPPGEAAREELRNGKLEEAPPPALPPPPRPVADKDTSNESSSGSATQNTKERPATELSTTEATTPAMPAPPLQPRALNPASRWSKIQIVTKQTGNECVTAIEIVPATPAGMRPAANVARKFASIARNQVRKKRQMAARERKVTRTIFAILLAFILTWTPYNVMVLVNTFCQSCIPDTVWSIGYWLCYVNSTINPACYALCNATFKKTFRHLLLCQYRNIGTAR

Row | SMILES | cell count [1] | inhibition [1] | inhibition of aggregation [2] | nuclei count [2] [%] | inhibition [3] | nuclei count [3] [%] | fluorescence slope [4] | NADPH fluorescence slope [5] | fluorescence slope [6] | inhibition [7] | inhibition [8]
1 | O=C(Nc1ccccc1C(=O)NCC1CCCO1)c1ccco1 (centres undefined) | 304 | -8% (inactive) | -23.2% (inactive) | 95.5 | -50.7% (inactive) | 123 | -0.458 (inactive) | 2.2e-05 (inactive) | 0.00531 (inactive) | 9.09% (inactive) | 15.4% (inactive)
2 | O=C(CCC(=O)OCCCC(F)(F)C(F)(F)F)NC1CCCCC1 | 424 | 4% (inactive) | 5.5% (inactive) | 108 | -37.5% (inactive) | 122 | -0.53 (inactive) | -4e-05 (inactive) | 0.00556 (inactive) | 13.9% (inactive) | 16.1% (inactive)
3 | CC(C)(C)n1ncc2c(=O)n(CC(=O)NCc3ccco3)cnc21 | 421 | 4.8% (inactive) | -12.5% (inactive) | 104 | 4.2% (inactive) | 112 | -0.574 (inactive) | 3.5e-06 (inactive) | 0.00566 (inactive) | -35.6% (inactive) | -92% (inactive)
4 | COc1ccccc1-n1c(SCC(N)=O)nnc1-c1ccccc1 | 737 | 19.3% (inactive) | -24.2% (inactive) | 106 | -0.4% (inactive) | 80.6 | -0.484 (inactive) | -3.5e-05 (inactive) | 0.00627 (inactive) | 13.3% (inactive) | 23.1% (inactive)
5 | CC(C)N(C(=O)COC(=O)c1ccc(O)cc1)C(C)C | 467 | 1% (inactive) | 12.6% (inactive) | 112 | -8.7% (inactive) | 121 | -0.553 (inactive) | -3.1e-05 (inactive) | 0.00574 (inactive) | 17.3% (inactive) | 14.3% (inactive)
6 | CCOc1ccccc1NS(=O)(=O)c1c(C)noc1C | 389 | 5.5% (inactive) | 42.8% (inactive) | 97.1 | -3.1% (inactive) | 111 | -0.461 (inactive) | 4.7e-05 (inactive) | 0.00758 (inactive) | 0.4% (inactive) | 24.4% (inactive)
7 | CC(=O)N1CCc2cc(S(=O)(=O)CCC(=O)N3CCN(c4ccccn4)CC3)ccc21 | 592 | -2.7% (inactive) | 2.8% (inactive) | 107 | -65.1% (inactive) | 94.5 | -0.456 (inactive) | 5.1e-05 (inactive) | 0.0102 (inactive) | -15.2% (inactive) | -27.2% (inactive)
8 | Cc1cc(NC(=O)COc2cccc3cccnc23)no1 | 465 | 2% (inactive) | 11.9% (inactive) | 103 | -67.8% (inactive) | 106 | -0.385 (inactive) | -2.5e-05 (inactive) | 0.00637 (inactive) | -7.48% (inactive) | -15.6% (inactive)
9 | CN(C)C(CNc1nnnn1-c1ccccc1)c1ccco1 (centres undefined) | 632 | -7.3% (inactive) | -11.4% (inactive) | 96 | -23.9% (inactive) | 116 | -0.584 (inactive) | 4.2e-06 (inactive) | 0.00677 (inactive) | 8.59% (inactive) | 19.2% (inactive)
10 | Cc1nn(-c2nc3ccccc3[nH]2)c(N)c1-c1ccccc1 | 666 | -7.5% (inactive) | -12.6% (inactive) | 110 | -105% (inactive) | 110 | -0.47 (inactive) | -2.8e-06 (inactive) | 0.00573 (inactive) | -38.3% (inactive) | -134% (inactive)
11 | CC(=O)NC1=NC(=O)/C(=C/N2CCCCC2)S1 | 391 | -4.7% (inactive) | 1.3% (inactive) | 105 | -11.8% (inactive) | 103 | -0.459 (inactive) | -3.8e-05 (inactive) | 0.00493 (inactive) | 21.1% (inactive) | 16.4% (inactive)
12 | COc1cccc(OC)c1C(=O)Nc1ccc(CN2CCCCC2)cc1 | 640 | -2.4% (inactive) | -16.7% (inactive) | 71.4 | -32.5% (inactive) | 98.8 | -0.425 (inactive) | -3.1e-06 (inactive) | 0.00659 (inactive) | 13.4% (inactive) | 23.2% (inactive)
13 | Cc1cc(NC(=O)C2CCCC2)nc2c1c(=O)oc1ccccc12 | 601 | -3.4% (inactive) | 12.4% (inactive) | 98.2 | -16.3% (inactive) | 106 | -0.578 (inactive) | -4.4e-05 (inactive) | 0.00687 (inactive) | 7.38% (inactive) | 9.88% (inactive)
14 | CCc1cc2c(=O)c(-c3ccc4c(c3)OCCO4)coc2cc1OC(=O)c1ccco1 | 637 | -5.2% (inactive) | 4.7% (inactive) | 92.8 | -184% (inactive) | 105 | -0.554 (inactive) | -4.2e-05 (inactive) | 0.00495 (inactive) | -45.7% (inactive) | -122% (inactive)
15 | CC(C)CCNC(=O)CCNS(=O)(=O)c1ccc(Cl)cc1 | 538 | -19.2% (inactive) | 1.9% (inactive) | 79.8 | -36.9% (inactive) | 91.3 | -0.566 (inactive) | -1.2e-05 (inactive) | 0.00577 (inactive) | 22.9% (inactive) | 25.9% (inactive)
16 | Cc1noc(C)c1CSc1nnc(-c2ccncc2)n1-c1cccc(Cl)c1C | 344 | -2.1% (inactive) | -9% (inactive) | 107 | 51.9% (inactive) | 74.2 | -0.482 (inactive) | 5.5e-05 (inactive) | 0.00492 (inactive) | 10.2% (inactive) | 34.9% (inactive)
17 | CCCCN(c1ccccc1)S(=O)(=O)c1ccc2c(c1)CCN2C(=O)CCC(=O)O | 648 | 1.3% (inactive) | 7.8% (inactive) | 112 | -65.5% (inactive) | 117 | -0.526 (inactive) | 5.3e-05 (inactive) | 0.00543 (inactive) | 22.6% (inactive) | 99.4% (active)
18 | CCOC(=O)C1CCN(C(=O)CSc2cc(=O)n(CC)c3ccccc23)CC1 | 378 | 2.2% (inactive) | -0.2% (inactive) | 110 | -26.1% (inactive) | 111 | -0.629 (inactive) | 6.5e-05 (inactive) | 0.00567 (inactive) | -0.518% (inactive) | 38.8% (inactive)
19 | CC(C)CN1C(=O)c2ccc(C(=O)Nc3nccs3)cc2C1=O | 513 | 8.1% (inactive) | -20.1% (inactive) | 120 | -335% (inactive) | 137 | -0.586 (inactive) | -2.9e-06 (inactive) | 0.00611 (inactive) | 13.3% (inactive) | 5.57% (inactive)
20 | CCCSc1nc2c(c(=O)[nH]c(=O)n2C)n1CCc1ccccc1 | 413 | 11.9% (inactive) | 0.6% (inactive) | 107 | -76.3% (inactive) | 110 | -0.507 (inactive) | -3.4e-05 (inactive) | 0.00465 (inactive) | 17.9% (inactive) | 4.39% (inactive)
21 | CCOC(=O)C1CCCN(C(=O)c2ccc3c(=O)n(CCOC)c(=S)[nH]c3c2)C1 (centres undefined) | 417 | 3.9% (inactive) | -2.5% (inactive) | 81.3 | 20.2% (inactive) | 91.8 | -0.386 (inactive) | -6.4e-05 (inactive) | 0.00594 (inactive) | 6.16% (inactive) | -7.26% (inactive)
22 | CCOC(=O)c1sc(NS(=O)(=O)c2ccc(NC(C)=O)cc2)nc1C | 701 | -3.5% (inactive) | -10.1% (inactive) | 99.8 | 1% (inactive) | 94.9 | -0.448 (inactive) | 1.6e-05 (inactive) | 0.00462 (inactive) | 11.5% (inactive) | 19.8% (inactive)
23 | N#CC1=C(SCc2ccccc2)NC(=O)C(C#N)C12CCCC2 (centres undefined) | 413 | 4% (inactive) | -2.9% (inactive) | 116 | -9.1% (inactive) | 86.6 | -0.426 (inactive) | 2e-05 (inactive) | 0.00517 (inactive) | 2.21% (inactive) | -12.9% (inactive)
24 | COC(=O)CCc1c(C)c(C#N)c2nc3ccccc3n2c1N1CCCC1 | 490 | -2.7% (inactive) | 9.1% (inactive) | 103 | -103% (inactive) | 159 | -0.0763 (active) | -4e-06 (inactive) | 0.00578 (inactive) | 15% (inactive) | -5.51% (inactive)
25 | COC(=O)c1cn(C(=O)OC)c2ccccc12 | 447 | -2.7% (inactive) | 10.2% (inactive) | 108 | -17.8% (inactive) | 108 | -0.593 (inactive) | -8.8e-05 (inactive) | 0.00446 (inactive) | 13.8% (inactive) | 10.5% (inactive)
26 | O=c1c2c3c(sc2n2cnnc2n1CCc1ccccc1)CCCC3 | 660 | -1.4% (inactive) | 3.7% (inactive) | 99.9 | -171% (inactive) | 130 | -0.543 (inactive) | -2.6e-05 (inactive) | 0.00413 (inactive) | 2.46% (inactive) | 2.39% (inactive)
27 | CCCN(CCO)Cc1cccc(Br)c1 | 492 | -1.1% (inactive) | 7.9% (inactive) | 93.6 | -109% (inactive) | 109 | -0.437 (inactive) | 2.5e-05 (inactive) | 0.00547 (inactive) | 14.5% (inactive) | 19.3% (inactive)
28 | O=C(O)C1CC(=O)N(Cc2ccccc2)C1 (centres undefined) | 398 | -1.8% (inactive) | -0.4% (inactive) | 110 | -43.7% (inactive) | 127 | -0.526 (inactive) | -0.00016 (inactive) | 0.00382 (inactive) | 16.7% (inactive) | 17% (inactive)
29 | Cc1ccc(S(=O)(=O)N(CC(=O)N2CCOCC2)CC(=O)N2CCOCC2)cc1 | 676 | -9% (inactive) | -5.6% (inactive) | 108 | -163% (inactive) | 106 | -0.486 (inactive) | -1.3e-05 (inactive) | 0.00519 (inactive) | 13% (inactive) | 27.1% (inactive)
